Source: PubChem BioAssay (several laboratories)
VIM-2 inhibitor – inhibitors of Pseudomonas aeruginosa VIM-2 metallo-beta-lactamase; purified VIM-2, nitrocefin hydrolysis, epi-absorbance fluorescence; inhibition, % at 5.6 µM; 0.89% of 290,000 active; AID 1527;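 active means inhibition above the mean of all tested compounds plus 3 SD, cutoff set per screening run, cut at about 7.5% in these data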;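 further: red hydrolysis product quenches plate fluorescence so inhibitors raise well fluorescence; 0% = enzyme with DMSO and 100% = DMSO without enzyme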
IMP-1 inhibitor – inhibitors of Pseudomonas aeruginosa IMP-1 metallo-beta-lactamase; purified IMP-1, nitrocefin hydrolysis, epi-absorbance fluorescence; inhibition, % at 5.6 µM; 0.45% of 290,000 active; AID 1556;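 active means inhibition above the mean plus 3 SD of all compounds in the same screening run, cut at about 4.5% in these data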;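 further: 0% = IMP-1 with DMSO and 100% = DMSO wells lacking enzyme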
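System: purified IMP-1 / Input: IMP-1 dispensed at 0.2 nM / Medium: 50 mM HEPES pH 7.1, 50 µM ZnSO4, 0.05% Brij 35 / Timing: 15 min enzyme–compound preincubation, then 25 min nitrocefin reaction, 25 °C / Technique: plate fluorescence quenching by hydrolysis product, ex 480/em 530 nm / Repeats: singlicate testing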
CR mimetic SO – lowers age-related superoxide in aged yeast cells; 0.18% of 330,000 active; superoxide response (% of plate mean), % at 10 µM; S. cerevisiae aged cells, superoxide DHE fluorescence; stronger effect = lower value;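 active means superoxide response under a set limit, about three screen SD below normal, cut at about 65% in these data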;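 further: yeast aged for seven days with compound at 30 °C before DHE staining; 100% = average MFI of all compound-treated wells on the plate with controls excluded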
PvdQ inh – blocks Pseudomonas aeruginosa PvdQ acylase activity; purified PvdQ acylase, fluorescence plate reader; inhibition, % at 10 µM; 0.063% of 340,000 active; AID 488965; in the data active means inhibition above about 30%, passing the limit was not always enough;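 further: 0% = vehicle neutral wells and 100% = reference inhibitor wells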
PHOSPHO1 inh – inhibitors of human PHOSPHO1 phosphatase; recombinant PHOSPHO1, absorbance phosphatase assay; 1.1% of 290,000 active; Q8TCT1; inhibition, % at 13.3 µM; in the data active means inhibition above about 60%
Target sequence (Q8TCT1 whole entry, looked up): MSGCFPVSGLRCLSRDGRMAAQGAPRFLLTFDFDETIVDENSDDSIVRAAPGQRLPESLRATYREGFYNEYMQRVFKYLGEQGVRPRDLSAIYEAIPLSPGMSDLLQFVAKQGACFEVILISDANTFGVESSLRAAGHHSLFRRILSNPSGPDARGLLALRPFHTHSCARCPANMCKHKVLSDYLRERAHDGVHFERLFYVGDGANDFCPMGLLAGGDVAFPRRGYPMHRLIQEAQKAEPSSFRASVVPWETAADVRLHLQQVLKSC
Starred values were filed as active, the others as inactive; x = no result shown; ! = not active in a repeat. Hits are enriched below; roughly 2.2% of the tested compounds scored in any of these assays.

SMILES | VIM-2 inhibitor | IMP-1 inhibitor | CR mimetic SO | PvdQ inh | PHOSPHO1 inh
COC(=O)CSc1nc(SC)nc2c1sc1nc(-c3ccco3)c3c(c12)CC(C)(C)OC3 | x | x | x | 1 | x
CC(C)(C)OC(=O)C[C@@H]1C/C=C\C[C@@H](CC(=O)N[C@H](CO)Cc2ccccc2)C(=O)N2CCC[C@H]2COC1=O | x | x | 100 | -13 | x
COc1cccc(OC)c1C(=O)Nc1sc2c(c1C(N)=O)CCN(Cc1ccccc1)C2 | 2 | 1 | 109 | -10 | 31
Cc1ccc2[nH]c3c(c2c1)CN(C(=O)CN1CCCc2ccccc21)CC3 | -2 | -2 | 104 | -7 | 70*
COc1ccc(-c2csc(NC(=O)c3ccccc3Br)c2C(=O)O)cc1 | -2 | -3 | 107 | 1 | 38
CCOc1ccc(N2C(=O)c3cccnc3C2Nc2ccc(Cl)cc2)cc1 (stereo not drawn) | -3 | -3 | 81 | -8 | 56
CSc1nnc(-c2ccccc2)o1 | -1 | -2 | 90 | 3 | -2
CCCN1CCc2c(sc(NC(=O)c3ccc(S(=O)(=O)N(C)c4ccccc4)cc3)c2C(N)=O)C1 | 1 | 0 | 114 | -12 | -23
N#CCCN(C(=O)c1ccc2c(=O)n3c(nc2c1)CCCCC3)c1ccccc1 | -5 | -1 | 104 | -11 | 64*
COc1cc2cc3c(N)c(C(=O)NCc4ccco4)sc3nc2cc1OC | -2 | -2 | 94 | -6 | 72*
COc1ccc(Cl)cc1-n1c(N)c(C(N)=O)sc1=S | 0 | 1 | 89 | 7 | 100*
S=C(NN=C1CCCCCC1)Nc1ccc(Cl)cc1 | -6 | -5 | 101 | -16 | 85*
Cn1c(=O)c2c(nc(C(O)c3ccccc3)n2C)n(C)c1=O (stereo not drawn) | x | x | x | -6 | x
Cc1cc(OC(C)C(=O)NCCN2CCOCC2)c2c(C)c(C)c(=O)oc2c1 (stereo not drawn) | 3 | 0 | 103 | 4 | 26
CCCCn1c(SCC(=O)N2CCC(C)CC2)nc2ccsc2c1=O | -1 | -2 | 89 | 5 | 24
COc1ccc(NCC(=O)Nc2cccc(C(F)(F)F)c2)cc1S(=O)(=O)N1CCOCC1 | x | x | 127 | -19 | x
C=CCc1cccc2cc(C(=O)Nc3ccc(F)cc3)c(=O)oc12 | 0 | -4 | 96 | 12 | -32
COCCCNc1nc(=S)[nH]c2cc(OC)c(OC)cc12 | 0 | -3 | 105 | 1 | 82*
N=c1oc2ccc(Br)cc2cc1C(=O)NCc1ccc(F)cc1 | 1 | -1 | 96 | -7 | 25
COc1ccc(CC(=O)Nc2cccc(S(=O)(=O)N3CCCCCC3)c2)cc1OC | -2 | -4 | 93 | -4 | 7
Cc1nnc(NC(=O)c2c(-c3ccccc3Cl)noc2C)s1 | 2 | -2 | 94 | -3 | 60*
Cc1[nH]n(-c2ccccc2)c(=S)c1C=Nc1cccc([N+](=O)[O-])c1 | 1 | -1 | 99 | -4 | 107*
Cc1cc(C(=O)CSc2nnc(N)s2)c(C)n1CCc1ccc(Cl)cc1 | -2 | 1 | 99 | -8 | 74*
CC(C)CCNC(=O)c1onc(CSc2nc3ccccc3[nH]2)c1C(=O)NCCC(C)C | -1 | 1 | 97 | -8 | -36
COc1ccc(S(=O)(=O)N2CCOCC2)cc1NC(=O)CSc1n[nH]c(C(C)C)n1 | -3 | -2 | 97 | 1 | 63*
SMILES | VIM-2 inhibitor | IMP-1 inhibitor | CR mimetic SO | PvdQ inh | PHOSPHO1 inh
CC(=O)Nc1cccc(NC(=O)Nc2ccc(C(C)=O)cc2)c1 | -1 | -4 | 95 | -7 | -14
O=C(CCCSc1nnnn1-c1ccccc1)c1ccc(F)cc1 | 0 | -1 | x | x | 9
O=C(c1ncn[nH]1)N1CCN(c2nc(-c3ccccc3)cs2)CC1 | -3 | 0 | 99 | -66 | 99*
Nc1c(C(O)(C(F)(F)F)C(F)(F)F)cc(C(O)(C(F)(F)F)C(F)(F)F)c2ccccc12 | 0 | -1 | 95 | -8 | 8
CCOCCCNC(=O)c1cc(-c2cccnc2)nc2ccc(S(=O)(=O)N3CCC(C)CC3)cc12 | -4 | -5 | 94 | -10 | 75*
COc1ccc(N(CC(=O)NCc2ccc(C)cc2)S(=O)(=O)c2c(C)noc2C)cc1 | -3 | 0 | 101 | -12 | 38
COc1cc(C2c3sc(=O)[nH]c3SC3C4CCC(C4)C23)ccc1O (stereo not drawn) | 8.8* | 3 | 98 | -2 | 23
COc1ccc(C2Nc3ccccc3C(=O)N2Cc2ccco2)cc1CN1C(=O)c2ccccc2C1=O (stereo not drawn) | -1 | 4.7*! | 96 | -5 | 9
Cc1ccc2oc(=O)c3cc(C(=O)NCCCN4CCc5ccccc5C4)sc3c2c1 | 2 | 0 | 91 | -7 | -6
Cc1ccc2c(C)ccc(O)c2n1 | -6 | -3 | 94 | -1 | 5
COc1ccc(-c2n[nH]c(=S)n2-c2ccc(C)cc2)cc1 | 0 | -3 | 92 | -9 | 6
CCOCCCNC(=O)c1ccc(/C=C2\Oc3ccccc3N(C)C2=O)cc1 | 7.7* | 0 | 105 | -9 | 16
Clc1ccc(N=c2ssnc2Cl)cc1 | -2 | -1 | 97 | -13 | 89*
CCn1c2ccccc2c2cc(NC(=O)c3ccccc3-c3ccccc3C(=O)O)ccc21 | 0 | 0 | 112 | -16 | 25
CCC(C)NC(=O)c1ccccc1SC (stereo not drawn) | 2 | -1 | 102 | 3 | 42
CCC(C)NC(=O)c1ccccc1C(=O)NC(C)CC (stereo not drawn) | -1 | 6.1* | 106 | -7 | 9
CCOC(=O)N1CCC(=C2c3ccc(Cl)cc3CCc3cccnc32)CC1 | -3 | -3 | 111 | -4 | 74*!
CCCN(CCC)c1nc2ccccc2n2c(C)nnc12 | 0 | -2 | 97 | 3 | 6
O=C(Nc1nnc(SCC(=O)N2CCCCC2)s1)c1cccs1 | 2 | -4 | 94 | -21 | 74*
COCCN1C(=O)/C(=C/c2ccc(N3CCCC3)cc2)SC1=S | 5 | 4.5* | 109 | -28 | -12
Cc1cc(NC(=O)c2cc(F)c(F)cc2Cl)no1 | 0 | -1 | 120 | 92* | -11
O=C(CSc1nnc(COc2ccc(Cl)cc2)n1Cc1ccco1)c1ccccc1F | -1 | -3 | 101 | -6 | 96*
COc1ccc(CCN(C)C(=O)CN2C(=O)NC3(CCCCC3C)C2=O)cc1OC (stereo not drawn) | x | x | 96 | -12 | x
C=CCCC(=O)Nc1nc(C)c(-c2csc(Nc3cc(OC)ccc3OC)n2)s1 | -1 | -3 | 98 | -7 | 72*
COCCCNC(=S)NC1CC2CCCC(C1)N2Cc1cccs1 (stereo not drawn) | -2 | -3 | 99 | 8 | 69*
SMILES | VIM-2 inhibitor | IMP-1 inhibitor | CR mimetic SO | PvdQ inh | PHOSPHO1 inh
C=CCSc1nc2sc3c(c2c(=O)n1CC)CCC3 | 1 | -3 | 94 | -11 | 29
Cc1[nH]n(-c2ccccc2)c(=O)c1N=Nc1ccc(C(N)=O)cc1 | 12* | -2 | 116 | -6 | 24
CCOC(=O)Cc1csc(NC(=O)c2ccc(C)c(S(=O)(=O)N3CCOCC3)c2)n1 | x | x | 116 | 6 | x
Cc1ccc(C2C(C#N)=C(N)SC(N)=C2C#N)o1 | 3 | 2 | 96 | x | 102*
COc1ccc(S(=O)NC2CCCCC2)c(OC)c1C (stereo not drawn) | -3 | -2 | 103 | -1 | 87*
Cc1cc(C)n2nc(C)c(Br)c2n1 | -1 | -2 | 111 | -7 | 12
